Measurements: ChEMBL document CHEMBL2057152, “Synthesis and antibacterial activity against Clostridium difficile of novel demethylvancomycin derivatives” (2012)
In brackets after ≈: the same amount, converted by molar mass.

Legend:
Assay type in all cases: functional
[1] = system: Clostridioides difficile; assay: Antibacterial activity against Clostridium difficile IQCC 23903 after 16 hrs by two-fold serial dilution method; conditions: IQCC 23903, 16 h
Summary of the method: (§1)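 CLSI agar dilution MIC. Compounds are dissolved in 50% water in DMSO as a stock, twofold serially diluted in sterile water, then diluted 10-fold into Mueller-Hinton agar. Organisms are grown in MH broth at 35 °C for 8 h and adjusted to 0.5 McFarland. They are applied to the drug-containing plates by multipoint inoculator and incubated at 35 °C for 16 h. Vancomycin and demethylvancomycin serve as controls.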

[2] = system: Clostridioides difficile; assay: Ratio of MIC for demethylvancomycin to compound MIC for Clostridium difficile ATCC 43255 after 16 hrs by two-fold serial dilution method
[3] = Antibacterial activity against Clostridium difficile ATCC 43255 after 16 hrs by two-fold serial dilution method; conditions: Clostridioides difficile, ATCC 43255, 16 h; summary of the method: as §1
[4] = system: Clostridioides difficile; assay: Antibacterial activity against Clostridium difficile ATCC 700057 after 16 hrs by two-fold serial dilution method; conditions: ATCC 700057, 16 h; summary of the method: as §1
[5] = system: Clostridioides difficile; assay: Ratio of MIC for demethylvancomycin to compound MIC for Clostridium difficile ATCC 700792 after 16 hrs by two-fold serial dilution method
[6] = system: Clostridioides difficile; assay: Ratio of MIC for vancomycin to compound MIC for Clostridium difficile IQCC 23903 after 16 hrs by two-fold serial dilution method
[7] = system: Enterococcus faecalis; assay: Antibacterial activity against Enterococcus faecalis ATCC 700802 after 16 hrs by two-fold serial dilution method; conditions: ATCC 700802, 16 h; summary of the method: as §1
[8] = system: Clostridioides difficile; assay: Ratio of MIC for vancomycin to compound MIC for Clostridium difficile ATCC 43255 after 16 hrs by two-fold serial dilution method
[9] = system: Clostridioides difficile; assay: Ratio of MIC for demethylvancomycin to compound MIC for Clostridium difficile ATCC 700057 after 16 hrs by two-fold serial dilution method
[10] = system: Clostridioides difficile; assay: Antibacterial activity against Clostridium difficile ATCC 700792 after 16 hrs by two-fold serial dilution method; conditions: ATCC 700792, 16 h; summary of the method: as §1
[11] = system: Clostridioides difficile; assay: Ratio of MIC for vancomycin to compound MIC for Clostridium difficile ATCC 700792 after 16 hrs by two-fold serial dilution method
[12] = system: Clostridioides difficile; assay: Ratio of MIC for vancomycin to compound MIC for Clostridium difficile ATCC 700057 after 16 hrs by two-fold serial dilution method
[13] = system: Clostridioides difficile; assay: Ratio of MIC for demethylvancomycin to compound MIC for Clostridium difficile IQCC 23903 after 16 hrs by two-fold serial dilution method
[14] = system: Enterococcus faecalis; assay: Ratio of MIC for demethylvancomycin to compound MIC for Enterococcus faecalis ATCC 700802 after 16 hrs by two-fold serial dilution method
[15] = system: Enterococcus faecalis; assay: Ratio of MIC for vancomycin to compound MIC for Enterococcus faecalis ATCC 700802 after 16 hrs by two-fold serial dilution method

Compound	MIC [1] [µg/mL]	Ratio [2]	MIC [3] [µg/mL]	MIC [4] [µg/mL]	Ratio [5]	Ratio [6]	MIC [7] [µg/mL]	Ratio [8]	Ratio [9]	MIC [10] [µg/mL]	Ratio [11]	Ratio [12]	Ratio [13]	Ratio [14]	Ratio [15]
CC(C)C[C@@H](N)C(=O)N[C@H]1C(=O)N[C@@H](CC(N)=O)C(=O)N[C@H]2C(=O)N[C@H]3C(=O)N[C@H](C(=O)N[C@H](C(=O)O)c4cc(O)cc(O)c4-c4cc3ccc4O)[C@H](O)c3ccc(c(Cl)c3)Oc3cc2cc(c3O[C@@H]2O[C@H](CO)[C@@H](O)[C@H](O)[C@H]2O[C@H]2C[C@](C)(NCc3ccc4ccccc4c3)[C@H](O)[C@H](C)O2)Oc2ccc(cc2Cl)[C@H]1O	0.25 (≈ 0.159 µM)	2	0.25 (≈ 0.159 µM)	0.25 (≈ 0.159 µM)	2	2	16 (≈ 10.2 µM)	2	2	0.125 (≈ 0.0793 µM)	2	2	2		
CC(C)C[C@@H](N)C(=O)N[C@H]1C(=O)N[C@@H](CC(N)=O)C(=O)N[C@H]2C(=O)N[C@H]3C(=O)N[C@H](C(=O)N[C@H](C(=O)O)c4cc(O)cc(O)c4-c4cc3ccc4O)[C@H](O)c3ccc(c(Cl)c3)Oc3cc2cc(c3O[C@@H]2O[C@H](CO)[C@@H](O)[C@H](O)[C@H]2O[C@H]2C[C@](C)(NCc3c4ccccc4cc4ccccc34)[C@H](O)[C@H](C)O2)Oc2ccc(cc2Cl)[C@H]1O	0.25 (≈ 0.154 µM)	2	0.25 (≈ 0.154 µM)	0.5 (≈ 0.308 µM)	2	2	2 (≈ 1.23 µM)	2	2	0.25 (≈ 0.154 µM)	2	2	2		
CCCCCCCN[C@@]1(C)C[C@H](O[C@H]2[C@H](Oc3c4cc5cc3Oc3ccc(cc3Cl)[C@@H](O)[C@@H](NC(=O)[C@H](N)CC(C)C)C(=O)N[C@@H](CC(N)=O)C(=O)N[C@H]5C(=O)N[C@H]3C(=O)N[C@H](C(=O)N[C@H](C(=O)O)c5cc(O)cc(O)c5-c5cc3ccc5O)[C@H](O)c3ccc(c(Cl)c3)O4)O[C@H](CO)[C@@H](O)[C@@H]2O)O[C@@H](C)[C@H]1O	0.25 (≈ 0.163 µM)	2	0.5 (≈ 0.326 µM)	0.25 (≈ 0.163 µM)	2	2	8 (≈ 5.22 µM)	2	2	0.5 (≈ 0.326 µM)	2	2	2		
CCCCCCCCCCCN[C@@]1(C)C[C@H](O[C@H]2[C@H](Oc3c4cc5cc3Oc3ccc(cc3Cl)[C@@H](O)[C@@H](NC(=O)[C@H](N)CC(C)C)C(=O)N[C@@H](CC(N)=O)C(=O)N[C@H]5C(=O)N[C@H]3C(=O)N[C@H](C(=O)N[C@H](C(=O)O)c5cc(O)cc(O)c5-c5cc3ccc5O)[C@H](O)c3ccc(c(Cl)c3)O4)O[C@H](CO)[C@@H](O)[C@@H]2O)O[C@@H](C)[C@H]1O	0.5 (≈ 0.315 µM)		0.5 (≈ 0.315 µM)	0.5 (≈ 0.315 µM)			0.5 (≈ 0.315 µM)			0.5 (≈ 0.315 µM)				64	64
CC(C)C[C@@H](N)C(=O)N[C@H]1C(=O)N[C@@H](CC(N)=O)C(=O)N[C@H]2C(=O)N[C@H]3C(=O)N[C@H](C(=O)N[C@H](C(=O)O)c4cc(O)cc(O)c4-c4cc3ccc4O)[C@H](O)c3ccc(c(Cl)c3)Oc3cc2cc(c3O[C@@H]2O[C@H](CO)[C@@H](O)[C@H](O)[C@H]2O[C@H]2C[C@](C)(NCCC(C)CC(C)(C)C)[C@H](O)[C@H](C)O2)Oc2ccc(cc2Cl)[C@H]1O (some centres undefined)	0.25 (≈ 0.16 µM)	2	0.5 (≈ 0.32 µM)	0.25 (≈ 0.16 µM)	2	2	8 (≈ 5.12 µM)	2	2	0.5 (≈ 0.32 µM)	2	2	2		
